Experimental data taken from ChEMBL document CHEMBL3112446, “Discovery and optimization of a new class of pyruvate kinase inhibitors as potential therapeutics for the treatment of methicillin-resistant Staphylococcus aureus infections” (Bioorg Med Chem, 2014).
pIC50: −log10 of the molar value. ≈ marks a conversion by molar mass, not a printed value.

Legend:
[1] = biological target: Pyruvate kinase PKLR (Homo sapiens) (UniProt P30613); experiment: Inhibition human pyruvate kinase L at 10 uM
Procedure, shortened: (§1)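 His-tagged recombinant human PK isoforms were used. Compounds were diluted in 100% DMSO and tested at 10 µM, the highest concentration tested. Values are percent inhibition of enzymatic activity.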

[2] = biological target: Pyruvate kinase PKLR (Homo sapiens) (UniProt P30613); experiment: Inhibition human pyruvate kinase R at 10 uM; procedure, shortened: as §1
[3] = biological target: Pyruvate kinase PKM (Homo sapiens) (UniProt P14618); experiment: Inhibition human pyruvate kinase M2 at 10 uM; procedure, shortened: as §1
Chain of Pyruvate kinase PKM (Homo sapiens) (P14618 2-531 limits assumed): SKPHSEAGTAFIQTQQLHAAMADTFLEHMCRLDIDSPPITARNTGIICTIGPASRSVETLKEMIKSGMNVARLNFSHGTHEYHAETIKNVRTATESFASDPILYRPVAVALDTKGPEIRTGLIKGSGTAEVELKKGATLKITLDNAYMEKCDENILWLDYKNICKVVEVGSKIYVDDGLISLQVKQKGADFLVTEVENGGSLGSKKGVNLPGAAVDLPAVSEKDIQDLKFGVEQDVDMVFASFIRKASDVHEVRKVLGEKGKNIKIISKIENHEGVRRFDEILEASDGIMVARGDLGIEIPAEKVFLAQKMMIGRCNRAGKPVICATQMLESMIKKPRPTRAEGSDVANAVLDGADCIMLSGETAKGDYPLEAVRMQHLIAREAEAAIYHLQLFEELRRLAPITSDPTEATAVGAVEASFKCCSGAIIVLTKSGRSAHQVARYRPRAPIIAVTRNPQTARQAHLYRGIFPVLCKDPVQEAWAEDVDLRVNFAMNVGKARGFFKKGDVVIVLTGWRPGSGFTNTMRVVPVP

[4] = biological target: Pyruvate kinase PKM (Homo sapiens) (UniProt P14618); experiment: Inhibition human pyruvate kinase M1 at 10 uM; procedure, shortened: as §1
Staphylococcus aureus [5] = experiment: Antibacterial activity against Staphylococcus aureus ATCC 29213 by two fold serial dilution method; format: functional
[6] = Inhibition of methicillin-resistant Staphylococcus aureus pyruvate kinase; details: for pIC50: read-out: IC50
Procedure, shortened: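 His-tagged MRSA PK. Compounds diluted in 100% DMSO. IC50 calculated from a triplicate 15-point titration.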

Staphylococcus aureus [7] = experiment: Inhibition of methicillin-resistant Staphylococcus aureus pyruvate kinase at 10 uM
Procedure, shortened: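 His-tagged MRSA PK. Compounds diluted in 100% DMSO. Percent inhibition reported at the highest concentration tested, 10 µM.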

Chain of Pyruvate kinase PKLR (Homo sapiens) (P30613 whole entry, looked up, canonical isoform): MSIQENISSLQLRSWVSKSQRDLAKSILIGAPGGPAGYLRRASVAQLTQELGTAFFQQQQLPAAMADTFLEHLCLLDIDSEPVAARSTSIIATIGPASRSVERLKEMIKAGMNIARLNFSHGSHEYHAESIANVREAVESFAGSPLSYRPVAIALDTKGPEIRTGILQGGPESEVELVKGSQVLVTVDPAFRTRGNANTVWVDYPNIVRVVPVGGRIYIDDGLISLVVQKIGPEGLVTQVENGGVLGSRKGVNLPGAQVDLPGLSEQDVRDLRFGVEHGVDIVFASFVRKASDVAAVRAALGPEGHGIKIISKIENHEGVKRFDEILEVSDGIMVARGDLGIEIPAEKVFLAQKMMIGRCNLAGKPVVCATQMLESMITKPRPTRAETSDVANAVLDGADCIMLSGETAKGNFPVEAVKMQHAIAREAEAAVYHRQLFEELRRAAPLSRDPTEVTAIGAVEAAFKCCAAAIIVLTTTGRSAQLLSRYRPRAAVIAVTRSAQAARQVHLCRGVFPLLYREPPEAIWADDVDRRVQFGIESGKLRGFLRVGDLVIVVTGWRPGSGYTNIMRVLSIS

Which results are given for `Cn1c(-c2cc3ccc(Br)cc3[nH]2)cc2cc(Br)ccc21`?
inhibition [1]: 2.8%; inhibition [2]: 2.7%; inhibition [3]: 9.1%; inhibition [4]: 13.9%; MIC>98 (Staphylococcus aureus [5]): >64 µg/mL; pIC50 [6]: 9.00; inhibition (Staphylococcus aureus [7]): 99%

For `Brc1ccc2[nH]c(-c3cc4ccccc4[nH]3)cc2c1`, which inhibition (Staphylococcus aureus [7]) is on record?
Its inhibition is 36%.

Which “MIC>98” value (Staphylococcus aureus [5]) does the source give for `Brc1ccc2cc(/C=C/c3cc4ccc(Br)cc4[nH]3)[nH]c2c1` here?
Its value is over 64 µg/mL.

And the pIC50 [6]?
The pIC50 was 8.41.

For `Brc1ccc2[nH]c(CCc3cc4ccc(Br)cc4[nH]3)cc2c1`, which “MIC>98” value (Staphylococcus aureus [5]) is on record?
Its value is over 64 µg/mL.

What about the pIC50 [6] of the same molecule?
Its pIC50 is 8.20.

Which inhibition [1] does the source give for `Brc1ccc2cc(-c3nc4ccccc4s3)[nH]c2c1` here?
Its inhibition is 7.8%.

And the inhibition [2]?
Its inhibition is 21.6%.

And the inhibition [3]?
The inhibition was 3%.

What about the inhibition [4] of the same molecule?
Its inhibition is 12.4%.

And the “MIC>98” value (Staphylococcus aureus [5])?
Its value is over 64 µg/mL.

What about the pIC50 [6] of the same molecule?
Its pIC50 is 6.82.

And the inhibition (Staphylococcus aureus [7])?
The inhibition was 89.8%.

For `Brc1ccc2c(c1)cc(-c1cc3ccc(Br)cc3[nH]1)n2CCN1CCOCC1`, which inhibition [1] is on record?
Its inhibition is 32.1%.

What about the inhibition [2] of the same molecule?
Its inhibition is 50.7%.

What about the inhibition [3] of the same molecule?
Its inhibition is 3.5%.

And the inhibition [4]?
Its inhibition is 13.1%.

And the “MIC>98” value (Staphylococcus aureus [5])?
Its value is over 64 µg/mL.

And the pIC50 [6]?
The pIC50 was 8.92.

What about the inhibition (Staphylococcus aureus [7]) of the same molecule?
The inhibition was 101%.

With `O=[N+]([O-])c1cc(-c2cc3ccccc3[nH]2)ccc1-c1cc2ccc(Br)cc2[nH]1` as the molecule, how does the inhibition [1] read?
The inhibition was -8.9%.

And the inhibition [2]?
The inhibition was 0%.

And the inhibition [3]?
Its inhibition is 6.8%.

And the inhibition [4]?
Its inhibition is 9.5%.

What about the “MIC>98” value (Staphylococcus aureus [5]) of the same molecule?
Its value is 2 µg/mL (≈ 4.63 µM).

And the pIC50 [6]?
Its pIC50 is 8.74.

What about the inhibition (Staphylococcus aureus [7]) of the same molecule?
Its inhibition is 86.2%.

Which inhibition [1] does the source give for `Brc1ccc2[nH]c(-c3cc4cc(Br)ccc4[nH]3)cc2c1` here?
Its inhibition is 9.8%.

And the inhibition [2]?
Its inhibition is 24.4%.

And the inhibition [3]?
The inhibition was 0.5%.

What about the inhibition [4] of the same molecule?
The inhibition was 12.3%.

And the pIC50 [6]?
The pIC50 was 8.52.

What about the inhibition (Staphylococcus aureus [7]) of the same molecule?
The inhibition was 71%.

For `Cn1c(C#Cc2cc3ccc(Br)cc3[nH]2)cc2ccc(Br)cc21`, which “MIC>98” value (Staphylococcus aureus [5]) is on record?
Its value is over 64 µg/mL.

What about the pIC50 [6] of the same molecule?
Its pIC50 is 7.86.

Which “MIC>98” value (Staphylococcus aureus [5]) does the source give for `O=C(O)Cn1c(-c2cc3ccc(Br)cc3[nH]2)cc2cc(Br)ccc21` here?
Its value is over 64 µg/mL.

And the pIC50 [6]?
Its pIC50 is 7.95.

Which inhibition [1] does the source give for `OCCn1c(-c2cc3ccc(Br)cc3[nH]2)cc2cc(Br)ccc21` here?
Its inhibition is 6.8%.

And the inhibition [2]?
Its inhibition is 25.2%.

What about the inhibition [3] of the same molecule?
Its inhibition is 12.1%.

And the inhibition [4]?
The inhibition was 14.6%.

What about the “MIC>98” value (Staphylococcus aureus [5]) of the same molecule?
Its value is 2 µg/mL (≈ 4.61 µM).

And the pIC50 [6]?
Its pIC50 is 8.89.

What about the inhibition (Staphylococcus aureus [7]) of the same molecule?
Its inhibition is 101%.

For `Brc1ccc2[nH]c(-c3cc4cc(Br)c(Br)cc4[nH]3)cc2c1`, which “MIC>98” value (Staphylococcus aureus [5]) is on record?
Its value is 1 µg/mL (≈ 2.13 µM).

What about the pIC50 [6] of the same molecule?
Its pIC50 is 8.80.

What does the source list for `Brc1ccc2cc(C#Cc3cc4ccc(Br)cc4[nH]3)[nH]c2c1`?
MIC>98 (Staphylococcus aureus [5]): >64 µg/mL; pIC50 [6]: 8.62

For `Brc1ccc2cc(-c3cc4ccccc4s3)[nH]c2c1`, which “MIC>98” value (Staphylococcus aureus [5]) is on record?
The value was over 64 µg/mL.

What about the pIC50 [6] of the same molecule?
The pIC50 was 7.85.

What does the source list for `O=C(Cn1c(-c2cc3ccc(Br)cc3[nH]2)cc2cc(Br)ccc21)N1CCOCC1`?
MIC>98 (Staphylococcus aureus [5]): >64 µg/mL; pIC50 [6]: 8.22

With `Brc1ccc2[nH]c(/C=C/c3cc4ccc(Br)cc4[nH]3)cc2c1` as the molecule, how does the “MIC>98” value (Staphylococcus aureus [5]) read?
Its value is over 64 µg/mL.

What about the pIC50 [6] of the same molecule?
Its pIC50 is 8.39.

Which “MIC>98” value (Staphylococcus aureus [5]) does the source give for `Brc1ccc2cc(-c3cc4cc(-c5ccccc5)ccc4[nH]3)[nH]c2c1` here?
Its value is over 64 µg/mL.

What about the pIC50 [6] of the same molecule?
Its pIC50 is 8.66.

Which “MIC>98” value (Staphylococcus aureus [5]) does the source give for `Brc1ccc2[nH]c(-c3nc4ccccc4s3)cc2c1` here?
The value was over 64 µg/mL.

And the pIC50 [6]?
Its pIC50 is 6.45.

With `Brc1ccc2cc(C#Cc3cc4ccccc4[nH]3)[nH]c2c1` as the molecule, how does the “MIC>98” value (Staphylococcus aureus [5]) read?
Its value is over 64 µg/mL.

What about the pIC50 [6] of the same molecule?
The pIC50 was 8.15.

For `Brc1ccc2cc(-c3cc4ccccc4[nH]3)[nH]c2c1`, which “MIC>98” value (Staphylococcus aureus [5]) is on record?
The value was 2 µg/mL (≈ 6.43 µM).

What about the pIC50 [6] of the same molecule?
Its pIC50 is 7.67.

For `Brc1ccc2[nH]c(-c3cc4ccccc4o3)cc2c1`, which inhibition (Staphylococcus aureus [7]) is on record?
The inhibition was 45%.

For `Cn1c(-c2cc3cc(Br)ccc3[nH]2)cc2ccc(Br)cc21`, which IC50 [6] is on record?
The IC50 was “Not Active”.

What about the inhibition (Staphylococcus aureus [7]) of the same molecule?
Its inhibition is 25%.

For `Brc1ccc2cc(-c3cccc(-c4cc5ccccc5[nH]4)c3)[nH]c2c1`, which inhibition (Staphylococcus aureus [7]) is on record?
Its inhibition is 36%.

With `Cn1c(C#Cc2cc3ccc(Br)cc3n2C)cc2ccc(Br)cc21` as the molecule, how does the inhibition (Staphylococcus aureus [7]) read?
Its inhibition is 27%.

For `Brc1ccc2[nH]c(-c3nc4ccc(Br)cc4s3)cc2c1`, which “MIC>98” value (Staphylococcus aureus [5]) is on record?
The value was over 64 µg/mL.

And the pIC50 [6]?
The pIC50 was 8.39.

Which results are given for `Brc1ccc2cc(-c3ccc(-c4cc5ccccc5[nH]4)cc3)[nH]c2c1`?
MIC>98 (Staphylococcus aureus [5]): >64 µg/mL; pIC50 [6]: 8.25

Which inhibition (Staphylococcus aureus [7]) does the source give for `Brc1cc2cc(-c3cc4ccccc4[nH]3)[nH]c2cc1Br` here?
Its inhibition is 39%.
